# Compound activity (PubChem)
# An excerpt weighted towards active compounds, which were near 4.2% of everything screened.
# CHO parental Ca – ATP-evoked calcium signal inhibitors, parental CHO, primary screen, counter-screen for OX1R antagonist project, cell-based, fluorescence, Fluo-8 calcium dye. parental CHO-K1, ATP-induced calcium, Fluo-8 fluorescence. inhibition, % at 5.6 µM. actives 0.63% (n = 330,000). AID 463079, 2010;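 active = inhibition above that plate's mean sample inhibition plus 3 SD, cut at about 26% in these data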;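 note: 0% = ATP-challenged DMSO wells and 100% = DMSO wells without ATP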
#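 material = parental CHO cells | also added = ATP as calcium-mobilizing challenge | dosing = single point at 5.6 µM | detection = intracellular calcium via Fluo-8 no-wash fluorescent dye | read-out = % inhibition | benchmarks = low control ATP plus DMSO, high control DMSO only | repeats = one well per compound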
# OX1R antag-1 – antagonists of human orexin 1 receptor (OX1R); OX1R-expressing cells, FRET antagonist read-out; inhibition, % at 6.6 µM; actives 1.8% (n = 330,000); AID 485270, 2010; in the data active = inhibition mostly above about 38%, no sharp cut-off; inactive = mostly below about 40%;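 note: 0% = agonist challenge alone and 100% = reference antagonist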
# Target sequence (O43613 whole entry, looked up): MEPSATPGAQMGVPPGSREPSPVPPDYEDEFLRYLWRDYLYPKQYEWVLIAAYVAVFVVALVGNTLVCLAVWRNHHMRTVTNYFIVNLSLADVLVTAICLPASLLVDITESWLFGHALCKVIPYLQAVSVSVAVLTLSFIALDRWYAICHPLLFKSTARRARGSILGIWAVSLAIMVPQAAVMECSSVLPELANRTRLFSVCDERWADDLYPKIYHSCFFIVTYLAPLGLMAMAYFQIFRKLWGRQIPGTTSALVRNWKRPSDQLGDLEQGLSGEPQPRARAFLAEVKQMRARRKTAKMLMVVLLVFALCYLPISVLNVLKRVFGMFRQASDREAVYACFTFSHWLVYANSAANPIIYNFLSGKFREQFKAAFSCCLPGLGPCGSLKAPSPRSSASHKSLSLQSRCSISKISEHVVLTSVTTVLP
# TAAR1 antag – human TAAR1 antagonists, primary screen, Fluo-8 calcium fluorescence, CHO RD-HGA16 cells; Trace amine-associated receptor 1 (Homo sapiens), Q96RJ0; antagonist; actives 1.5% (n = 360,000); inhibition, % at 3 µM;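 active = inhibition above a per-plate cutoff, the mean inhibition of test compounds on that plate plus 3 SD, cut at about 49% in these data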;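 note: 0% = DMSO plus EC80 beta-PEA response and 100% = DMSO alone without agonist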
#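 Test system: hTAAR1-expressing CHO RD-HGA16 cells, Gα16-coupled; Probe or stimulus: EC80 β-phenethylamine stimulus; Compound dosing: single nominal final test compound concentration of 3 µM; Timing: 140 s kinetic read after compound, 140 s after agonist; Signal: Fluo-8 calcium-sensitive fluorescence; Measure: % inhibition of agonist calcium response; Controls: DMSO and EC80 PEA controls.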
# OX1R antag-2 – OX1R (HCRTR1) antagonists, primary screen, fluorescence, CHO/OX1R cells, Fluo-8 calcium, orexin A; Orexin/Hypocretin receptor type 1 (Homo sapiens), O43613; Fluo-8 calcium fluorescence; inhibition, % at 5 µM; actives 0.43% (n = 330,000); AID 434989, 2010;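 active = inhibition above its plate's threshold, mean inhibition of all tested compounds on the plate plus 3 SD, cut at about 37% in these data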;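 note: 0% = orexin A challenge wells and 100% = SB-334867-A antagonist wells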
# TAAR1 ag – human TAAR1 agonists, primary screen, Fluo-8 calcium fluorescence, CHO RD-HGA16 cells; vehicle wells 0%, saturating PEA agonist 100%; activation, % at 3 µM; actives 0.99% (n = 360,000); AID 624467, 2012;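 active = activation above the mean activation of all test compounds in the run plus 3 SD, cut at about 38% in these data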
#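 System: CHO RD-HGA16 cells carrying human TAAR1 plus Gα16; Incubation: 17-24 h seeding, 75 min 37 °C dye, 30 min RT; Measured by: Fluo-8 fluorescence, 5 s baseline then 140 s kinetic read; Control set: DMSO and PEA EC100; Replication: single well for each compound.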
# GalR3 antagonist – GalR3 antagonists in HEK293 cells, primary screen, cell-based, fluorescence readout; Galanin receptor type 3 (Homo sapiens), O60755; HEK293 GalR3-CNG cAMP membrane potential fluorescence; galR3 body fused to GalR1 C-terminus; inhibition, % at 3 µM; actives 0.44% (n = 360,000);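 active = inhibition above the screen-wide average plus 3 SD, cut at about 13% in these data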;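 note: forskolin and galanin both at EC90 stimulate the cells; cAMP rise reported by CNG channel membrane potential dye signal; 0% = forskolin plus galanin with DMSO and 100% = forskolin alone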
# Target sequence (O60755 1-299 limits assumed): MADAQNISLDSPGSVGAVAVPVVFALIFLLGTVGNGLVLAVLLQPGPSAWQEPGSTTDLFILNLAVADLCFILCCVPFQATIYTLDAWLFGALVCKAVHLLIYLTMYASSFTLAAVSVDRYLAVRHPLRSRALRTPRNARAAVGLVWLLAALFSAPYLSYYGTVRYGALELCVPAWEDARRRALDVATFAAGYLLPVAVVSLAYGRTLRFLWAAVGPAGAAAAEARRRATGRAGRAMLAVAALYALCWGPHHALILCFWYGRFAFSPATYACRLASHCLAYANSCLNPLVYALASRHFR
# OX1R Fluo8 conf – OX1R (HCRTR1) antagonists, confirmation, fluorescence, CHO/OX1R cells, Fluo-8 calcium, orexin A | shares compounds with OX1R antag-2 | orexin A calcium Fluo-8 fluorescence | inhibition, % at 5 µM | actives 38% (n = 1,100); in the data active = inhibition above about 29%;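 note: 0% = agonist challenge alone and 100% = reference antagonist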
# CHO Ca triplic – ATP-evoked calcium inhibition in parental CHO, counter-screen for OX1R antagonist project, cell-based, fluorescence, CHO-K1, triplicate; ATP-induced calcium, Fluo-8 fluorescence; shares compounds with OX1R antag-2; inhibition, % at 5.6 µM; actives 9.3% (n = 1,100);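 active = inhibition above a per-plate limit, the mean inhibition of that plate's test compounds plus 3 SD, cut at about 25% in these data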;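 note: 0% = ATP challenge with DMSO and 100% = DMSO without ATP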
# OX1R HTRF conf – OX1R (HCRTR1) antagonists, confirmation, cell-based, HTRF | shares compounds with OX1R antag-1 | OX1R-expressing cells, HTRF antagonist assay | inhibition, % at 6.6 µM | actives 49% (n = 1,800); in the data active = inhibition above about 55%;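 note: CHO cells expressing OX1R stimulated with orexin A at about EC80; 0% = agonist challenge alone and 100% = reference antagonist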
# CHO-K1 HTRF cnt – signal inhibition in parental CHO-K1 cells, counter-screen for OX1R antagonist project, cell-based, HTRF. shares compounds with OX1R antag-1. actives 48% (n = 1,800). inhibition, % at 6.6 µM. HTRF counterscreen; in the data active = inhibition above about 17%;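 note: 0% = agonist challenge with vehicle and 100% = vehicle alone without agonist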
# An asterisk follows results filed as active; x = not tested or not shown.
SMILES,CHO parental Ca,OX1R antag-1,TAAR1 antag,OX1R antag-2,TAAR1 ag,GalR3 antagonist,OX1R Fluo8 conf,CHO Ca triplic,OX1R HTRF conf,CHO-K1 HTRF cnt
Cc1ccc(OCc2cc(C(=O)N(C)CC3CCOCC3)no2)cc1C,-4,25,-24,-18,7,-4,x,x,x,x
Cc1ccc(NC(=O)COc2cccc(Oc3ccccc3)c2)cc1S(=O)(=O)N1CCOCC1,-5,30*,40,45*,11,2,32*,-8,18,0
CCOC(=O)c1cnn(-c2ccc(C(C)C)cc2)c1NC(=O)C1CCC1,-9,32,13,-29,5,-4,x,x,x,x
CC(NCC(=O)Nc1ccccc1C(=O)NC1CC1)c1ccc(F)cc1F (configuration not stated),-16,68*,16,57*,9,-2,44*,-7,87*,2
Cc1c(Cc2ccccc2)c(=O)oc2c(C)c(OCC(=O)NCc3ccccn3)ccc12,-11,-3,-8,-5,2,-6,x,x,x,x
O=C(c1cc([N+](=O)[O-])ccc1N1CCOCC1)N1CCOCC1,4,22,6,2,2,-3,x,x,x,x
COc1ccc(C)cc1NC(=O)C1CCCN(S(=O)(=O)c2cccc3cccnc23)C1 (configuration not stated),-10,79*,x,32,x,x,25,-12,80*,3
CCOc1ccccc1N(CC(=O)NCCSCc1ccco1)S(=O)(=O)c1ccccc1,-21,84*,50*,43*,0,-4,47*,-24,80*,-1
CCC(C)NCCCOc1cc(Cl)ccc1Cl (configuration not stated),-25,22,5,-35,14,-8,x,x,x,x
Cc1c2ccccc2nc2c(F)c(N(C)C)c(F)c(F)c12,5,82*,-3,50*,3,-1,71*,16,93*,12
Cc1ccsc1C(=O)N1CCCC(N(C)Cc2ccccc2)C1 (configuration not stated),-4,4,-3,38,0,-4,-5,-4,x,x
COc1c(C)cc(C(=O)C2CCCN(C(=O)c3cc4nc(C)cc(C)n4n3)C2)cc1C (configuration not stated),-18,13,-1,-25,2,-4,x,x,x,x
COc1cc2ccccc2cc1C(=O)Nc1ccccc1Cl,-17,1,-3,19,3,-10,x,x,x,x
O=C(Nc1ccccc1C(=O)N1CCOCC1)C1CC(=O)N(C2CCCC2)C1 (configuration not stated),-7,8,0,-4,6,-6,x,x,x,x
COc1ccc(CNC(=O)CN(c2ccccc2OC)S(=O)(=O)c2cccs2)cc1,-10,12,46,-5,11,-7,x,x,x,x
CC1=C(C(=O)N2CCOCC2)CC(CC(=O)NCCc2ccccn2)C(=O)N1Cc1ccc(F)cc1 (configuration not stated),x,x,-13,x,5,2,x,x,x,x
CCC1CN(S(=O)(=O)c2cc(-c3cc(C)no3)ccc2OC)c2cc(C)ccc2O1 (configuration not stated),-28,73*,-36,63*,-2,1,27,-9,86*,2
COc1ccccc1Nc1nc(N)nc(-c2cc3ccccc3o2)n1,-12,77*,9,38,17,-8,31*,-11,65*,1
CCOc1ccccc1-c1nc(-c2ccc(NC(=O)c3ccc(Br)o3)cc2)no1,-4,69*,17,35,3,1,17,-3,79*,18*
N#CC1=C(N)NC(SCC(=O)Nc2ccc(Br)cc2)=C(C#N)C12CCCCC2,23,21,28,23,20,-6,x,x,x,x
Cc1nc2cc(NS(=O)(=O)c3ccccc3)ccc2n1C,-10,9,-6,-23,5,-11,x,x,x,x
Fc1cccc(Nc2nc3ccccc3n3cnnc23)c1,0,53*,-3,36,-1,-9,37*,0,86*,6
CCc1sc(C(=O)Nc2nc(-c3ccccn3)cs2)cc1C,-11,52*,x,38,x,x,19,-7,32,10
O=C(O)CCn1c(SCCOc2ccccc2)nc2ccccc21,-8,87*,-5,58*,3,-5,32*,0,75*,9
Cc1cc(C)nc(NC(=O)/C=C/c2ccc(Cl)cc2Cl)c1,-22,92*,37,43,3,-2,-5,-5,63*,3
SMILES,CHO parental Ca,OX1R antag-1,TAAR1 antag,OX1R antag-2,TAAR1 ag,GalR3 antagonist,OX1R Fluo8 conf,CHO Ca triplic,OX1R HTRF conf,CHO-K1 HTRF cnt
Cc1ccc2c(=O)cc(C(=O)NCCc3ccc(S(N)(=O)=O)cc3)oc2c1,-4,-5,x,-8,x,x,x,x,x,x
CN(Cc1c(C(=O)N/N=C/c2cccc(Cl)c2)nnn1-c1nonc1N)c1ccccc1,-5,47,20,38,-2,-9,10,-7,x,x
Cc1ccc(N(C)S(=O)(=O)c2cccc(C(=O)NCC(c3cccs3)N3CCOCC3)c2)cc1 (configuration not stated),-31,78*,6,47*,0,-3,38*,-17,94*,3
Cc1ccc2cc(C)c3nnc(SCC(=O)Nc4nc5c(s4)CCCC5)n3c2c1C,-20,84*,-16,34,6,1,41*,-10,75*,0
Cc1ccc(N=C2NC(=O)/C(=C/c3cccn3C)S2)cc1C,-33,79*,0,57*,0,-6,62*,-16,87*,7
O=C(N/N=C/C(Br)=C/c1ccccc1)c1cc(-c2ccco2)[nH]n1,-12,73*,31,26,12,-8,50*,7,87*,9
Cn1c(CCCOc2ccc(Cl)cc2Cl)nnc1SCC(=O)Nc1nccs1,3,14,6,38,12,-1,7,-5,x,x
